# Assay results as given in PubChem BioAssay.
# Values without a mark were called inactive. Results filed as inconclusive are left out. Activity calls are given as the source filed them.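 The calls were made as follows, unless noted: active = RAM network inhibition above 8.4% in each of two replicates, 3 SD over the compound average; inconclusive = above 8.4% inhibition in only one replicate; inactive = 8.4% inhibition or less in each replicate.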
# Tests used:
# [1] = S. cerevisiae growth inhibition in permissive medium (OD615), pilot counter-assay for S. cerevisiae lifespan shortening project, permissive growth control (AID 705;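 active = growth inhibition above 25% in both replicates, a cutoff set 3 SD above the mean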); conditions: OD615, 24 h, at 10 µM, hits give high values
# Procedure, shortened: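 Material: engineered DeaD yeast; compound dosing: one dose 10 µM, DMSO 0.25% final; measure: yeast growth inhibition indicated by reduced 24 h OD615; detection: OD615 turbidity read; incubation: cells pre-grown 4 h, then 24 h compound exposure, 30 °C humidified; medium: permissive synthetic complete medium with raffinose and galactose carbon sources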
# [2] = S. cerevisiae growth inhibition in restrictive medium, OD615, pilot screen, restrictive growth control, yeast lifespan reduction project (AID 706;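 active = growth inhibition above a set limit, 3 SD over mean compound inhibition, in both replicates, cut at about 43% in these data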;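 also: modified DeaD lifespan yeast strain shifted to restrictive glucose medium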); conditions: OD615, 48 h, at 10 µM, hits give high values
# Procedure, shortened: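 material = engineered S. cerevisiae DeaD strain | medium = glucose-based CSMM-D restrictive medium | times = 4 h pre-incubation, 48 h exposure at 30 °C | technique = OD615 absorbance reading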
# [3] = doxorubicin toxicity protection in MRP-1 cells – H69AR cells, CellTiter-Glo, duplicate, MRP-1 activator project, pilot screen (AID 807;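 active = viability increase at or above a cutoff of the median across tested compounds plus 3 SD, cut at about 8.5% in these data, passing the limit was not always enough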;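 also: compound pretreatment 18-22 h then 72 h combined with doxorubicin; 0% = doxorubicin alone and 100% = vehicle without doxorubicin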); conditions: H69AR viability with doxorubicin, CellTiter-Glo luminescence; at 10 µM; hits give high values
# [4] = viability of PTEN-null HCT116 cells – cell-based, HCT116 clonal line, CellTiter-Glo, pilot screen (AID 824;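 active = viability at or below 27.92% in each of two runs, the all-compound median minus 4 SD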;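 also: 0% = 20 µM Hyamine control and 100% = vehicle cell control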); conditions: HCT116 PTEN-deleted viability, 60 h, at 10 µM, hits give low values
# [5] = RAM pathway blockade in budding yeast – dse1pr::URA3 reporter, 5-FOA selection, pilot screen (AID 869;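 active = inhibition over a set limit, the all-compound mean plus 3 SD, in both replicate runs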;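 also: 0% = DMSO wells with no growth and 100% = 10 µM 1-NA-PP1 with full growth; RAM network block rescues cells from 5-FOA so hits raise OD615 growth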); conditions: S. cerevisiae dse1pr::URA3 5-FOA growth, OD615, 2 d; at 10 µM; hits give high values; strain carries analog-sensitive mutant Cbk1 kinase
# [6] = RAM signaling pathway blockade in yeast – S. cerevisiae, Pdr1DBD-CYC8 efflux-inhibited sensitized strain, primary screen (AID 1298);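 also: 0% = DMSO untreated cells without growth and 100% = 10 µM 1-NA-PP1 full growth; higher means more yeast growth rescued from 5-FOA killing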; conditions: S. cerevisiae cbk1-as DSE1-URA3 strain, 5-FOA growth OD615, 2 d; at 50 µM; hits give high values
Structure (SMILES),growth inhibition [1] [%],growth inhibition [2] [%],viability increase [3] [%],viability [4],inhibition [5] [%],RAM network inhibition [6] [%]
CCCOC(=O)c1ccc(OCC(O)Cn2c(C)nc3ccccc32)cc1 (centres undefined),-11.1,-3.87,-1.73,57.2%,0.99,6.95
CCOCCCNC(=O)C(c1ccc(Cl)cc1)N1CCC2(CC1)OCCO2 (centres undefined),-11.4,-20.9,-1.08,98%,1.17,1.59
CN(C)c1ccc(C(=O)Nc2ccc(S(=O)(=O)NC3=NCCCCC3)cc2)cc1,-6.28,-8.65,-3.44,99.4%,1.61,3.12
COc1ccc(C2=[N+]([O-])C(C)(C)N(O)C2(C)C)cc1,-8.58,12.9,-1.34,100%,1.38,0.67
CCS(=O)(=O)N1CCN(C(=O)c2cccs2)CC1,-9.68,-12.3,-1.23,100%,3.8,-0.05
NC(=O)CNC1CC(=O)N(CCc2ccccc2)C1=O (centres undefined),2.06,4.79,-2.49,98.5%,0.77,1.69
CCOC(=O)c1cc2c(=O)n3ccccc3nc2n(CCOC)c1=NC(=O)c1ccncc1,-1.34,-11.8,-5.7,99.6%,0.96,5.99
CCN(CC)C(=O)c1cn(C)c(=O)c2cc(OC)c(OC)cc12,-12.1,-8.38,-4.4,98.8%,0.515,-1.59
CCOC(=O)N1CCN(C(=O)CN(c2cccc(C)c2)S(=O)(=O)c2ccccc2)CC1,-9.07,-2.69,-2.44,97.8%,-0.31,0.62
CCCCN1C(=O)C(O)(CC(=O)c2ccco2)c2cc(Br)ccc21 (centres undefined),2.79,2.35,-6.26,11.5% (active),-0.765,-1.34
COc1cc(/C=N/n2cnnc2)ccc1OC(=O)c1cccnc1,-8.46,-8.55,-2.5,97.8%,0.985,0.57
O=C(NCC1CCCO1)C1CCCCN1S(=O)(=O)c1ccc(F)cc1 (centres undefined),-2.19,-9.73,-2.13,102%,0.075,1.44
O/N=C1\CCCc2oc3c(c21)CCCC3,-7.12,-2.73,-1.84,97.5%,2.48,1.89
CCOC(=O)c1c(O)c2c(n(Cc3ccco3)c1=O)CCCC2,-8.59,4.38,-0.86,102%,-0.075,-1.18
O=C1C(=O)N(CCCn2ccnc2)C(c2cccnc2)/C1=C(/O)c1ccc(Br)cc1 (centres undefined),-7.97,7.01,-0.15,104%,1.9,4
CCn1cc(C(=O)NCCCN2CC(C)CC(C)C2)c2cc(OC)c(OC)cc2c1=O (centres undefined),-15.8,-7.97,-2.98,97.5%,1.03,3.13
O=c1c2c(nc3c(-c4ccccc4)c[nH]n13)CCCC2,-7.02,-8.55,-5.26,49.2%,1.02,0.27
COc1ccc(NC2CS(=O)(=O)CC2NCc2ccco2)cc1 (centres undefined),3.62,-15.4,-4.04,96.2%,1.94,4.2
NC(=O)CCn1nc(-c2ccccc2)c2ccccc2c1=O,6.63,13.7,-2.48,96.8%,0.31,0
COc1ccc(OC)c(N(CC(=O)Nc2ccc3c(c2)OCO3)S(=O)(=O)c2ccccc2)c1,-11.4,-2.2,-2.35,67.9%,3.23,9.99

Structure (SMILES),growth inhibition [1] [%],growth inhibition [2] [%],viability increase [3] [%],viability [4],inhibition [5] [%],RAM network inhibition [6] [%]
COCCOC(=O)c1c(C)oc2ccc(OC(=O)c3cccs3)cc12,-11.1,-17,1.16,104%,2.33,6.79
COc1cc2c(cc1OC)C(c1cccs1)NCC2 (centres undefined),-10.4,-8.06,-3.87,92.6%,0.41,4.46
NS(=O)(=O)c1ccc(NC(=O)COC(=O)CCNC(=O)NC23CC4CC(CC(C4)C2)C3)cc1,-10.4,-4.2,0.2,98.6%,0.55,3.28
COc1ccccc1CNC(=O)CCS(=O)(=O)c1cccs1,-15.9,-3.45,-3.06,103%,1.43,0.82
Cc1cccc(N(CC(=O)Nc2c(C)n(C)n(-c3ccccc3)c2=O)S(C)(=O)=O)c1,-9.29,-0.62,-0.12,106%,1.61,1.64
CCc1nnc2n1N=C(c1ccc(-c3cc(Cl)ccc3Cl)o1)CS2,9.53,26.5,-7.22,22.4% (active),2.5,5.16
O=C(c1ccc(CN2CCOCC2)cc1)N1CCC(Cc2ccccc2)CC1,-5.94,-3.29,-0.71,93.1%,1.29,9.1
COC(=O)CNC(=O)Cn1cnc2sc(C)c(S(=O)(=O)N3CCC(C)CC3)c2c1=O,-2.79,12.7,-3.93,99.2%,1.11,0.37
CCOC(=O)C1CCN(S(=O)(=O)c2cc(Br)cc3c2N(C(=O)C2CC2)CC3)CC1,-12.9,-13.7,-1.73,96.5%,1.68,1.38
CSc1nnc2c(n1)OC(c1cn(C)c3ccccc13)N(C(C)=O)c1ccccc1-2 (centres undefined),-8.46,-4.85,-2.79,98.9%,1.54,3.59
Cc1ccc(C(=O)NCCNC(=O)CN2CCCC2)cc1,-7.48,3.55,-0.66,103%,2.21,5.7
C=C(C)Cn1c(CCCNC(=O)CC)nc2ccccc21,-5.08,14.8,-1.27,96%,1.54,-0.92
CCN1C(=S)SC(=O)C1=C1C=C(C)N(CCO)C(C)=C1,1.7,23.4,-2.35,95.3%,1.45,0.11
COc1ccccc1C(=O)Nc1ccc2c(c1)OCO2,4.22,-12.9,-3.95,89.2%,2.47,-1.49
COc1ccc(Oc2ccc(S(=O)(=O)N3CCCCC3)cc2S(=O)(=O)N2CCCCC2)cc1,-4.96,-0.32,-3.43,87.1%,1.56,3.99
CS(=O)(=O)N(CC(=O)N1CCN(c2ccccc2F)CC1)c1cc(C(F)(F)F)ccc1Cl,1.93,0.015,0.43,88.3%,-0.485,0.87
CCCCNC(=O)NS(=O)(=O)c1ccc(NS(=O)(=O)c2ccccc2)cc1,-10.8,-7.74,-0.52,98.4%,2.14,4.35
O=C(C1CCCN(S(=O)(=O)c2ccc(F)cc2)C1)N(Cc1cccs1)C1CC1 (centres undefined),-11.5,-6.14,-1.34,71.7%,2.02,2.87
CCS(=O)(=O)C(=C(Nc1ccc(OC)cc1)Nc1ccc(OC)cc1)S(=O)(=O)CC,-3.28,4.84,-0.19,95.3%,0.04,7.21
